# Experimental data reported in ChEMBL document CHEMBL5653631, “A Potent and Selective ULK1 Inhibitor Suppresses Autophagy and Sensitizes Cancer Cells to Nutrient Stress” (iScience, 2018).
# Tests used:
# [1] = biological target: T1, Serine/threonine-protein kinase DCLK2 (Homo sapiens) (UniProt Q8N568); experiment: Inhibition of human recombinant DCAMKL2 at 500 nM related to control ULK1
# T1 sequence (whole entry): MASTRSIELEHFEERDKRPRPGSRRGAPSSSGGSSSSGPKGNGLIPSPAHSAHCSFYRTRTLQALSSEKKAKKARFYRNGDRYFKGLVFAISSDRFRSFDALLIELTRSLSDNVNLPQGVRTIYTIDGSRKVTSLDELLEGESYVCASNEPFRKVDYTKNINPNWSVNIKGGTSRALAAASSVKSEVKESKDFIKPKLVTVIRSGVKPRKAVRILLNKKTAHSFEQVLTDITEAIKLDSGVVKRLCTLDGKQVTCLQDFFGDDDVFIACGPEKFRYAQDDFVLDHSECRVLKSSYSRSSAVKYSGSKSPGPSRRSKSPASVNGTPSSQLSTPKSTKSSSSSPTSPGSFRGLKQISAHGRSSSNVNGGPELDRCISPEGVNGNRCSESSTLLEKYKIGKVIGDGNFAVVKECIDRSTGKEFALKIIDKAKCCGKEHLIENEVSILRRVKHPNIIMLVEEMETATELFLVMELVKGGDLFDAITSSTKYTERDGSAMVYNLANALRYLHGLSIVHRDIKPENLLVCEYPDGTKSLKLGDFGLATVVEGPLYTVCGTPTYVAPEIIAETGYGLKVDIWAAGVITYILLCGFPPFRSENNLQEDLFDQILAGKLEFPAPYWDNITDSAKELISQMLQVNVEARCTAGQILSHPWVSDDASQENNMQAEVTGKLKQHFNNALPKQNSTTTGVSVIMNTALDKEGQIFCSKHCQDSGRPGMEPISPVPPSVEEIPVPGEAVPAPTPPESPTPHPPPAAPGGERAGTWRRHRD
# [2] = biological target: Ribosomal protein S6 kinase alpha-3 (Homo sapiens) (UniProt P51812); experiment: Inhibition of human recombinant RSK2 at 500 nM in presence of ATP by radiometric assay relative to control
# [3] = biological target: cAMP-dependent protein kinase catalytic subunit beta (Homo sapiens) (UniProt P22694); experiment: Inhibition of human recombinant PKACbeta at 500 nM related to control ULK1
# [4] = biological target: [Pyruvate dehydrogenase (acetyl-transferring)] kinase isozyme 4, mitochondrial (Homo sapiens) (UniProt Q16654); experiment: Inhibition of human recombinant PDHK4 at 500 nM related to control ULK1
# [5] = biological target: T2, Serine/threonine-protein kinase A-Raf (Homo sapiens) (UniProt P10398); experiment: Inhibition of human recombinant ARAF at 15 nM in presence of ATP by radiometric assay relative to control
# T2 sequence (whole entry): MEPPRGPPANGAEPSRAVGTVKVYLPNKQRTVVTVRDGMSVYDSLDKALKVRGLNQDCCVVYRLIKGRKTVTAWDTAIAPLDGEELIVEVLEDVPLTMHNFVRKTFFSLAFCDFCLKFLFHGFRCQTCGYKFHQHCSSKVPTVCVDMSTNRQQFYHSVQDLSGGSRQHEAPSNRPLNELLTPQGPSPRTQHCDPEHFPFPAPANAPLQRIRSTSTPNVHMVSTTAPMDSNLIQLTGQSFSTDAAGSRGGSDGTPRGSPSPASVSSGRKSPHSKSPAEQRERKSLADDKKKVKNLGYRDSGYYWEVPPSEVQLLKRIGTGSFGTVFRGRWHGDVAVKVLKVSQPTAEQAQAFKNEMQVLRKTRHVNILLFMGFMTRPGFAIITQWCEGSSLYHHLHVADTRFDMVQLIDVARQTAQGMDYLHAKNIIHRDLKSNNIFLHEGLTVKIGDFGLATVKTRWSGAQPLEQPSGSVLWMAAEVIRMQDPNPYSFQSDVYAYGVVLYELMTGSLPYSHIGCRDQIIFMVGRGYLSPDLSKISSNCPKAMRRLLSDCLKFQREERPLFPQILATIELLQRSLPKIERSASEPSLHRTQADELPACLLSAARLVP
# Procedure, shortened: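 Panel of 327 recombinant human kinases, each assayed in vitro by radiometric activity assay in duplicate at a single inhibitor concentration per compound, chosen with reference to its ULK1 inhibition. Activity remaining was expressed as percent of vehicle control, and percent inhibition was calculated as 100 minus percent activity remaining.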
# [6] = biological target: T3, NUAK family SNF1-like kinase 2 (Homo sapiens) (UniProt Q9H093); experiment: Inhibition of human recombinant NuaK2 at 15 nM in presence of ATP by radiometric assay relative to control
# T3 sequence (whole entry): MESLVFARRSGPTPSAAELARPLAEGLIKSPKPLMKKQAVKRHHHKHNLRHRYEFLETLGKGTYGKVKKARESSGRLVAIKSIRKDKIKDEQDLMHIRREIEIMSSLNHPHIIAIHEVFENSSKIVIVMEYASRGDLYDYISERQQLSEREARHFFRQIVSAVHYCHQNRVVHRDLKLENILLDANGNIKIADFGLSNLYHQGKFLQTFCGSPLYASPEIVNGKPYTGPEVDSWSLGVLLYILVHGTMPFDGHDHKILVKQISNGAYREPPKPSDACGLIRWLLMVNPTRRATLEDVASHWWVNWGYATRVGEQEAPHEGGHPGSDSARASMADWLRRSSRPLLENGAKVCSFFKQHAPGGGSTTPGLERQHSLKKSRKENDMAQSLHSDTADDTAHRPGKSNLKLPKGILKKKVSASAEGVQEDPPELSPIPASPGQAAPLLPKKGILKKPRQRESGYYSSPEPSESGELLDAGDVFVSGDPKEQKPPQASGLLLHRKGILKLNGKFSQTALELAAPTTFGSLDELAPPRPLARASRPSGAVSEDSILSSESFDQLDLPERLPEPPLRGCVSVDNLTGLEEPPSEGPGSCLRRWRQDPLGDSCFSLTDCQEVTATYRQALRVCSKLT
# [7] = biological target: Homeodomain-interacting protein kinase 3 (Homo sapiens) (UniProt Q9H422); experiment: Inhibition of human recombinant HIPK3 at 15 nM related to control ULK1
# [8] = biological target: Cyclin-dependent kinase 13 (Homo sapiens) (UniProt Q14004); experiment: Inhibition of human recombinant CHED at 15 nM in presence of ATP by radiometric assay relative to control
# Homo sapiens = species on record: Homo sapiens; experiment: Inhibition of human recombinant KHS1 at 15 nM in presence of ATP by radiometric assay relative to control
# [9] = biological target: Casein kinase I isoform gamma-1 (Homo sapiens) (UniProt Q9HCP0); experiment: Inhibition of human recombinant CK1g1 at 40 nM related to control ULK1
# [10] = biological target: Tyrosine-protein kinase Fer (Homo sapiens) (UniProt P16591); experiment: Inhibition of human recombinant FER at 40 nM related to control ULK1
# [11] = biological target: Dual specificity tyrosine-phosphorylation-regulated kinase 1B (Homo sapiens) (UniProt Q9Y463); experiment: Inhibition of human recombinant DYRK1B at 40 nM in presence of ATP by radiometric assay relative to control
# [12] = biological target: Cyclin-dependent kinase 5 (Homo sapiens) (UniProt Q00535); experiment: Inhibition of human recombinant CDK5 at 40 nM related to control ULK1
# Cyclin-dependent kinase 5 (Homo sapiens), sequence (Q00535 whole entry, looked up): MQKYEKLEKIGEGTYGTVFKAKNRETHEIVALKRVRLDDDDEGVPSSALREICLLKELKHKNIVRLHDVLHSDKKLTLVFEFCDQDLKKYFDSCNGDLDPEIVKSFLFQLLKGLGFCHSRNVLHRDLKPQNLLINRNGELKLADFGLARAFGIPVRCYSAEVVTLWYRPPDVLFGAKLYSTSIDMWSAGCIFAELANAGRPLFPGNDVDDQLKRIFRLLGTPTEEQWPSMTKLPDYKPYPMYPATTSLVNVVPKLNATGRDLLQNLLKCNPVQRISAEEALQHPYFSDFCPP
# [Pyruvate dehydrogenase (acetyl-transferring)] kinase isozyme 4, mitochondrial (Homo sapiens), sequence (Q16654 whole entry, looked up): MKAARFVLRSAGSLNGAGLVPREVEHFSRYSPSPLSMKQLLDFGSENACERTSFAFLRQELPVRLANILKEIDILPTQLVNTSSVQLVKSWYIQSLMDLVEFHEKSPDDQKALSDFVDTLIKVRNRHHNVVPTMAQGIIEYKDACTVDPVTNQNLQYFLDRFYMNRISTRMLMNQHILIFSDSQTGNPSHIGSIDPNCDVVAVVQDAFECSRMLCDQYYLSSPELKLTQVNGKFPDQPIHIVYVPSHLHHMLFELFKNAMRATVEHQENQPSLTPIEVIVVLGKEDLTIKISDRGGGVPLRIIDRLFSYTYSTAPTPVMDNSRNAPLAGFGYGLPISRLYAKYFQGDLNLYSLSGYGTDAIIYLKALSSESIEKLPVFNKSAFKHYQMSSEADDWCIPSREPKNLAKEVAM
# Homeodomain-interacting protein kinase 3 (Homo sapiens), sequence (Q9H422 whole entry, looked up): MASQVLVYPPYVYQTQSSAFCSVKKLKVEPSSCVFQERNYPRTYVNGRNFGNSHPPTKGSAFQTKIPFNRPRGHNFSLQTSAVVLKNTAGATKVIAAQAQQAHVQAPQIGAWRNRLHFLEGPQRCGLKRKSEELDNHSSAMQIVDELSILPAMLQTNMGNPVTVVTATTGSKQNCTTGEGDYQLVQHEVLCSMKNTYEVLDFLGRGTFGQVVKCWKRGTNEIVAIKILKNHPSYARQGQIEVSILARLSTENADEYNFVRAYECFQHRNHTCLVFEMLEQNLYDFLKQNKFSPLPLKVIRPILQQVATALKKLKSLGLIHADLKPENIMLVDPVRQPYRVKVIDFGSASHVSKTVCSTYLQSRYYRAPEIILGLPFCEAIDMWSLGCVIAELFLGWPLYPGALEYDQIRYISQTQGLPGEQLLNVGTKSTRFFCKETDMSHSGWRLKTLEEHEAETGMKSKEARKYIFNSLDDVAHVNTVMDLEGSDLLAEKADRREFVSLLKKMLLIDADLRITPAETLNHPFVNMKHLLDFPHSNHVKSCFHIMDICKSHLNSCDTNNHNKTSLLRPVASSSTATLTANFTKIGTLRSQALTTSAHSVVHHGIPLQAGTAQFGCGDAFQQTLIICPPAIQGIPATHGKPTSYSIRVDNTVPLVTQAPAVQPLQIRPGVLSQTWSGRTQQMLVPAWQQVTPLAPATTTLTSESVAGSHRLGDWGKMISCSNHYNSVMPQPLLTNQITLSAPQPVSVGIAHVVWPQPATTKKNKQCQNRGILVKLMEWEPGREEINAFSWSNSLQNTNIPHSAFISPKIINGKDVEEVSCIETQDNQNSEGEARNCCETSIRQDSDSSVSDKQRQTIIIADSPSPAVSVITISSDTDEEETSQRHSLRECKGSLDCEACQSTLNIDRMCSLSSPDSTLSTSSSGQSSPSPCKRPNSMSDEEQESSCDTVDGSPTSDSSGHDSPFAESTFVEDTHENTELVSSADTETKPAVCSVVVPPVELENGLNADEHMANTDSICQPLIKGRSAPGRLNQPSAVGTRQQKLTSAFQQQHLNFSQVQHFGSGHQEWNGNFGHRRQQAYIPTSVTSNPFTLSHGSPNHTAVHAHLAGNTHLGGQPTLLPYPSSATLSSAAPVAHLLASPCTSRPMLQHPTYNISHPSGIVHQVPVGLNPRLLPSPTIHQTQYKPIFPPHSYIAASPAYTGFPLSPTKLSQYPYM
# Ribosomal protein S6 kinase alpha-3 (Homo sapiens), sequence (P51812 whole entry): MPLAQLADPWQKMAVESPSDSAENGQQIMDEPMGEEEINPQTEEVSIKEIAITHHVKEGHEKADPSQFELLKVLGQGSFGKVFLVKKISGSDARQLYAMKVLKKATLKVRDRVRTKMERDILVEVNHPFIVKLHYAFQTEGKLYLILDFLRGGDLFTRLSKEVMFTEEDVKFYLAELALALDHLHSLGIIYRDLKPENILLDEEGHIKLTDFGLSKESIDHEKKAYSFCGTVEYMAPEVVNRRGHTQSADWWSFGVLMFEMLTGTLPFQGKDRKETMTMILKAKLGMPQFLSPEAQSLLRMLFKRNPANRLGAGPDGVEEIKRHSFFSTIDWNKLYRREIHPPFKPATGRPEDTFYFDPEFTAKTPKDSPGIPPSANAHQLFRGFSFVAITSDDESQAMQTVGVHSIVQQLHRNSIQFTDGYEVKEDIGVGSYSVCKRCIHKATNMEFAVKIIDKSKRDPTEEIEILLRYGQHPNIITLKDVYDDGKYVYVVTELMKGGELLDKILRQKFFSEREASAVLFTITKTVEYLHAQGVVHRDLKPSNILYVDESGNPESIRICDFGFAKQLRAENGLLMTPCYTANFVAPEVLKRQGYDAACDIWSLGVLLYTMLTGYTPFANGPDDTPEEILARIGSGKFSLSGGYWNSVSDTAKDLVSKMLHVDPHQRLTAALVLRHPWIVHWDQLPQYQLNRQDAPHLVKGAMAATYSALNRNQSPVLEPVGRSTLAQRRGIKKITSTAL
# Dual specificity tyrosine-phosphorylation-regulated kinase 1B (Homo sapiens), sequence (Q9Y463 whole entry, looked up): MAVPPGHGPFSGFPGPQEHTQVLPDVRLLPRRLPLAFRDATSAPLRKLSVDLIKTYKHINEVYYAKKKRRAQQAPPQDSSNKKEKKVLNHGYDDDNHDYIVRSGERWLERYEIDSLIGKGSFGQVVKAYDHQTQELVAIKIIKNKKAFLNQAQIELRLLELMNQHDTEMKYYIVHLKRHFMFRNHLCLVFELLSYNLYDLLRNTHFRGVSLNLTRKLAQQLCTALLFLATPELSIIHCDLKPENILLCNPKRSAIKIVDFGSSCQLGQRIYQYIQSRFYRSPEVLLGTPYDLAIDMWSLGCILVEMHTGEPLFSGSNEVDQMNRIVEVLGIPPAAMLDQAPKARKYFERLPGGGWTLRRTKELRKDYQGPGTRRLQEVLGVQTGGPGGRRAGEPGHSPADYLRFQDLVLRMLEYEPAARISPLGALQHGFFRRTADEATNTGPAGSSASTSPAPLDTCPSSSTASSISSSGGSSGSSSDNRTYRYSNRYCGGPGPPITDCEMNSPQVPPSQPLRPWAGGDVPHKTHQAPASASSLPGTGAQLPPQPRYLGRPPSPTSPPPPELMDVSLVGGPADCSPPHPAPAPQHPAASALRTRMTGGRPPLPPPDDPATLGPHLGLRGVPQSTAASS
# Tyrosine-protein kinase Fer (Homo sapiens), sequence (P16591 whole entry, looked up): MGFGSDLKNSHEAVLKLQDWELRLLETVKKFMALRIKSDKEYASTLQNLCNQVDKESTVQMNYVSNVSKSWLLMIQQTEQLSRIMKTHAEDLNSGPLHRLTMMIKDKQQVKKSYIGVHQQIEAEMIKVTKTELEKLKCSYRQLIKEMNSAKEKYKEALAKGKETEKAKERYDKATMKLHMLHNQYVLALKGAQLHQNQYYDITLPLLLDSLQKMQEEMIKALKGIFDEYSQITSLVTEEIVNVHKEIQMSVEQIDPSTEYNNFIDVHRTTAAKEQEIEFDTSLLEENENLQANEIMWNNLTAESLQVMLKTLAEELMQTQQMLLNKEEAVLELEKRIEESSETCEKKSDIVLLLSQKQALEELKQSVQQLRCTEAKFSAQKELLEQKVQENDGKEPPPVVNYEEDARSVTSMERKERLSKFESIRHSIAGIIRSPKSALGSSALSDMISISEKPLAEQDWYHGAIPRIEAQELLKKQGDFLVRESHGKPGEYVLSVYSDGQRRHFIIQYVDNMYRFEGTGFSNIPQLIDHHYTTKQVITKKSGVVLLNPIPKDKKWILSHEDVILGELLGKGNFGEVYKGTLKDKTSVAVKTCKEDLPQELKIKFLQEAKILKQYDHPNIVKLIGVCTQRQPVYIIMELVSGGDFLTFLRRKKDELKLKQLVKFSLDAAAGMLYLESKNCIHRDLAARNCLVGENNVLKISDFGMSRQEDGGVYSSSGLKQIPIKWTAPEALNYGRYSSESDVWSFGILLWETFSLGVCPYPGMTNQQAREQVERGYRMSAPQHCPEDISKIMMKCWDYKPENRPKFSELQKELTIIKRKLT
# Casein kinase I isoform gamma-1 (Homo sapiens), sequence (Q9HCP0 whole entry, looked up, canonical isoform): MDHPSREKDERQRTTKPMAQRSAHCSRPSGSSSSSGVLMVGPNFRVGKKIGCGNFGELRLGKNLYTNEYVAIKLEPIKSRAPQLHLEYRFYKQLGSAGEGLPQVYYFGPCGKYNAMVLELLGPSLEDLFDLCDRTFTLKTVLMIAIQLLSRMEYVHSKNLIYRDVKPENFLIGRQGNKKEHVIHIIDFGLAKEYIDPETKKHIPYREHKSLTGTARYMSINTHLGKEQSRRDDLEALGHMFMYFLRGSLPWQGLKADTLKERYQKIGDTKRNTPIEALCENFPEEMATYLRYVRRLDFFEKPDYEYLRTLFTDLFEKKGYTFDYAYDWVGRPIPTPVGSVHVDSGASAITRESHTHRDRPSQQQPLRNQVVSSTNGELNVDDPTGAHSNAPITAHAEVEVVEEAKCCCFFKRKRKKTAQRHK
structure (smiles),measurement,setting,value
CNC(=O)c1ccccc1Oc1nc(Nc2cc(OC)c(OC)c(OC)c2)ncc1Br,fold change (FC),[1],0
same,inhibition,[2],37%
same,fold change (FC),[3],0
same,fold change (FC),[4],0.07
CC(C)[C@H](NC(=O)c1cc(-c2cnn3cc(-c4ccc(OCCN5CCCCC5)cc4)cnc23)cs1)C(F)(F)F,inhibition,[5],6%
same,inhibition,[6],18%
same,fold change (FC),[7],0
same,inhibition,[8],0%
same,inhibition,Homo sapiens,14%
O=C(N[C@@H](C1CC1)C(F)(F)F)c1cc(-c2cnn3cc(-c4ccc(F)cc4)cnc23)cs1,fold change (FC),[9],0
same,fold change (FC),[10],0
same,inhibition,[11],31%
same,fold change (FC),[12],0.64
